Laboratory results: ChEMBL document CHEMBL1137753, “Insecticidal heterolignans--tubuline polymerization inhibitors with activity against chewing pests” (Bioorg Med Chem, 2009)
Activity calls are given as the source filed them. Unless noted, no cut-off for these calls is given here.

Legend:
[1] = system: Phaedon cochleariae; assay: Insecticidal activity against Phaedon cochleariae larvae in disk of Chinese cabbage leaf at 500 g/ha treated as spray; format: functional, organism-based
In short: (§1)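 This was sprayed on Chinese cabbage leaf disks. Once dry, disks were infested with mustard beetle larvae and mortality was scored after a set time. "+" denotes ≥80% larvae killed; n.a. denotes none killed.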

[2] = system: Spodoptera frugiperda; assay: Insecticidal activity against Spodoptera frugiperda larvae in disk of maize leaf at 100 g/ha treated as spray; format: functional, organism-based
In short: (§2)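 The same acetone/DMF/emulsifier formulation, diluted in emulsifier-containing water, was sprayed onto maize leaf disks. Dried disks were infested with fall armyworm larvae and mortality was assessed after a set time. "+" denotes ≥80% larvae killed; n.a. denotes no larvae killed.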

[3] = system: Phaedon cochleariae; assay: Insecticidal activity against Phaedon cochleariae larvae in disk of Chinese cabbage leaf at 100 g/ha treated as spray; format: functional, organism-based; in short: as §1
[4] = system: Spodoptera frugiperda; assay: Insecticidal activity against Spodoptera frugiperda larvae in disk of maize leaf treated as spray; format: functional, organism-based
[5] = species on record: Bos taurus; assay: Inhibition of bovine tubulin polymerization
In short: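 Tubulin (>99% pure, 300 µg/sample) was suspended at 4 °C in G-PEM buffer (80 mM PIPES, 2 mM MgCl2, 0.5 mM EGTA, 1.0 mM GTP, pH 6.9) plus 5% glycerol, with or without compound. Colchicine and taxol served as standards. Polymerization at 37 °C was followed as absorbance at 340 nm every 1 min for up to 60 min.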

[6] = system: Phaedon cochleariae; assay: Insecticidal activity against Phaedon cochleariae larvae in disk of Chinese cabbage leaf at 20 g/ha treated as spray; format: functional, organism-based; in short: as §1
[7] = system: CHO; assay: Cytotoxicity against CHO cells assessed as chromatin condensation after 48 hrs by fluorescence microscopy; format: cell-based, Cricetulus griseus; details: chinese hamster
In short: (§3)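 Sf9 or CHO cells were seeded in chamber slides the day before treatment and exposed to compound for 48 h. They were then PBS-washed, fixed in ice-cold methanol for 10 min on ice, and rinsed with acetone. After rehydration in PBS, cells were stained with 2 µM DAPI for 30 min. Nuclei were examined by fluorescence microscopy (×40) for chromatin condensation or fragmentation.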

[8] = system: Phaedon cochleariae; assay: Insecticidal activity against Phaedon cochleariae larvae in disk of Chinese cabbage leaf treated as spray; format: functional, organism-based
[9] = system: Sf9; assay: Cytotoxicity against Spodoptera frugiperda Sf9 cells assessed as chromatin condensation at 3 ppm after 48 hrs by fluorescence microscopy; format: functional, cell-based; in short: as §3
[10] = system: CHO; assay: Cytotoxicity against CHO cells assessed as chromatin condensation after 24 hrs by fluorescence microscopy; format: cell-based, Cricetulus griseus; details: chinese hamster
[11] = system: Spodoptera frugiperda; assay: Insecticidal activity against Spodoptera frugiperda larvae in disk of maize leaf at 500 g/ha treated as spray; format: functional, organism-based; in short: as §2
[12] = system: Spodoptera frugiperda; assay: Insecticidal activity against Spodoptera frugiperda larvae in disk of maize leaf at 4 g/ha treated as spray; format: functional, organism-based; in short: as §2
[13] = system: Sf9; assay: Cytotoxicity against Spodoptera frugiperda Sf9 cells assessed as chromatin condensation at 0.14 ppm after 48 hrs by fluorescence microscopy; format: functional, cell-based
In short: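 Sf9 cells seeded in 8-well slide chambers the day before, then exposed to compound for 48 h. After two PBS washes, cells were fixed in ice-cold methanol for 10 min on ice, given two short acetone washes, rehydrated in PBS and stained with Dapi (2 µM) for 30 min. Chromatin condensation/fragmentation scored by fluorescence microscopy with a x40 objective.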

## N#CCOc1cccc(C2C3=C(COC3=O)Nc3cc4c(cc32)OCO4)c1 (stereo unspecified)
[1]
  Activity: Active
[2]
  Activity: Active

## O=C1OCC2=C1C(c1cc(Cl)cc(Cl)c1)c1cc3c(cc1N2)OCO3 (stereo unspecified)
[3]
  Activity: Active

## CCOc1cc2c(cc1C)C(c1cc(OC)cc(OC)c1)C1=C(COC1=O)N2 (stereo unspecified)
[3]
  Activity: Active
[4]
  Activity: inactive

## CC(=O)O[C@H]1C(=O)[C@@]2(C)[C@H]([C@H](OC(=O)c3ccccc3)[C@]3(O)C[C@H](OC(=O)[C@H](O)[C@@H](NC(=O)c4ccccc4)c4ccccc4)C(C)=C1C3(C)C)[C@]1(OC(C)=O)CO[C@@H]1C[C@@H]2O
[5]
  inhibition: inactive

## O=C1OCC2=C1C(c1cc(C(F)(F)F)cc(Cl)c1F)c1cc3c(cc1N2)OCO3 (stereo unspecified)
[6]
  Activity: Active
[2]
  Activity: Active

## COc1ccc(C2C3=C(COC3=O)Nc3cc4c(cc32)OCO4)cc1OC (stereo unspecified)
[7]
  Activity: Toxic
[8]
  Activity: inactive
[4]
  Activity: inactive
[9]
  Activity: Active
[10]
  Activity: Toxic

## CC(C)Oc1cccc(C2C3=C(COC3=O)Nc3cc4c(cc32)OCO4)c1 (stereo unspecified)
[8]
  Activity: inactive
[11]
  Activity: Active

## O=C1OCC2=C1C(c1cncc(-c3ccc(F)cc3)c1)c1cc3c(cc1N2)OCO3 (stereo unspecified)
[3]
  Activity: Active
[11]
  Activity: Active

## COc1c(Cl)cc(C2C3=C(COC3=O)Nc3cc4c(cc32)OCO4)cc1Cl (stereo unspecified)
[3]
  Activity: Active
[2]
  Activity: Active

## O=C1CCC2=C1C(c1cccc(Cl)c1)c1cc3c(cc1N2)OCO3 (stereo unspecified)
[7]
  Activity: Toxic
[8]
  Activity: inactive
[4]
  Activity: inactive
[9]
  Activity: Active
[10]
  Activity: Toxic

## COc1cccc(C2C3=C(O)OCC3=Nc3cc4c(cc32)OCO4)c1 (stereo unspecified)
[8]
  Activity: inactive
[2]
  Activity: Active

## O=C1OCC2=C1C(c1cc(F)cc(F)c1)c1cc3c(cc1N2)OCO3 (stereo unspecified)
[3]
  Activity: Active

## N#Cc1cccc(C2C3=C(COC3=O)Nc3cc4c(cc32)OCO4)c1 (stereo unspecified)
[8]
  Activity: inactive
[11]
  Activity: Active

## COc1cc(OC)cc(C2C3=C(COC3=O)Nc3cc(OC(C)C)ccc32)c1 (stereo unspecified)
[7]
  Activity: Toxic
[8]
  Activity: inactive
[11]
  Activity: Active
[9]
  Activity: Active
[10]
  Activity: Toxic

## O=C1OCC2=C1C(c1cc(Br)c3c(c1)OCO3)c1cc3c(cc1N2)OCO3 (stereo unspecified)
[3]
  Activity: Active
[11]
  Activity: Active

## COc1cc(OC)cc(C2C3=C(COC3=O)Nc3cc(OC)ccc32)c1 (stereo unspecified)
[12]
  Activity: Active
[6]
  Activity: Active

## O=C1OCC2=C1C(c1cccc(C(F)(F)F)c1)c1cc3c(cc1N2)OCO3 (stereo unspecified)
[3]
  Activity: Active
[2]
  Activity: Active

## CCOc1ccc2c(c1)NC1=C(C(=O)OC1)C2c1cc(OC)cc(OC)c1 (stereo unspecified)
[7]
  Activity: Toxic
[13]
  Activity: Active
[12]
  Activity: Active
[1]
  Activity: Active
[10]
  Activity: Toxic

## COc1ccc(C2C3=C(COC3=O)Nc3cc4c(cc32)OCO4)cn1 (stereo unspecified)
[1]
  Activity: Active
[11]
  Activity: Active

## COc1cc(OC)cc(C2C3=C(CCC3=O)Nc3cc4c(cc32)OCO4)c1 (stereo unspecified)
[1]
  Activity: Active
[2]
  Activity: Active

## COc1cc(C2C3=C(COC3=O)Nc3cc4c(cc32)OCO4)cc2c1OCO2 (stereo unspecified)
[11]
  Activity: Active

## COc1cc(OC)cc(C2C3=C(Nc4cc5c(cc42)OCO5)C(C)OC3=O)c1 (stereo unspecified)
[3]
  Activity: Active
[11]
  Activity: Active

## COc1cc(OC)cc(C2C3=C(CC(C)OC3=O)Nc3cc4c(cc32)OCO4)c1 (stereo unspecified)
[1]
  Activity: Active
[11]
  Activity: Active

## COc1cc(OC)cc(C2C3=C(COC3=O)N(C)c3cc(OC)ccc32)c1 (stereo unspecified)
[8]
  Activity: inactive
[2]
  Activity: Active

## COc1cc(C2C3=C(COC3=O)Nc3cc4c(cc32)OC(F)(F)O4)cc(OC)c1OC (stereo unspecified)
[3]
  Activity: Active
[4]
  Activity: inactive

## COc1cc(OC)cc([C@H]2C3=C(COC3=O)Nc3cc(OC)ccc32)c1
[13]
  Activity: Active

## O=C1OCC2=C1C(c1cc(Br)cs1)c1cc3c(cc1N2)OCO3 (stereo unspecified)
[8]
  Activity: inactive
[11]
  Activity: Active

## CC1CC2=C(C(=O)O1)C(c1cccc(Cl)c1)c1cc3c(cc1N2)OCO3 (stereo unspecified)
[3]
  Activity: Active
[2]
  Activity: Active

## O=C1OCC2=C1C(c1cccc(Br)c1)c1cc3c(cc1N2)OCO3 (stereo unspecified)
[3]
  Activity: Active

## COc1cc(C2C3=C(COC3=O)Nc3cc4c(cc32)OCO4)ccc1F (stereo unspecified)
[1]
  Activity: Active
[2]
  Activity: Active
